# Measured values taken from publication PMC3390648 (The Journal of Biological Chemistry, 2012).
# Experiments:
# B subunit Pol12 = experiment: Immunoprecipitation from yeast extracts and mass spectrometry, B subunit; type: cell-based, Saccharomyces cerevisiae; details: diploid yeast, anti-Myc beads, spectral counts
# Outline: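 Diploid strains grown asynchronously in YPD (1% yeast extract, 2% peptone, 40 μg/ml adenine, 2% glucose). Extracts made from 250 ml mid-log culture (2.5 × 10^9 cells) with 100 mM potassium acetate, then Benzonase-digested (800 units, 30 min, 4 °C). Tagged protein immunoprecipitated on anti-Myc (9E10) magnetic beads. Eluate run 1 cm into SDS gel, cut into 10 bands, trypsin-digested, and analysed by mass spectrometry.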
# primase [1] = experiment: Immunoprecipitation from yeast extracts and mass spectrometry, primase; type: cell-based, Saccharomyces cerevisiae; details: diploid yeast, anti-Myc beads, spectral counts
# Outline: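 Asynchronous diploid cultures were grown in YPD. Extracts were made from 250 ml of mid-log cells (2.5 × 10^9) with 100 mM potassium acetate. DNA was digested with 800 units of Benzonase for 30 min at 4 °C before capture on 9E10 magnetic beads. Each sample was run 1 cm into an SDS gel, cut into 10 bands, trypsin-digested and analysed by mass spectrometry.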
# Pol12 = experiment: Immunoprecipitation and immunoblotting, Pol12; type: cell-based, Saccharomyces cerevisiae; details: diploid yeast, anti-HA beads, native cell extracts, immunoblotting
# [2] = test system: other replisome components; experiment: Immunoprecipitation and immunoblotting, replisome components; type: cell-based, Saccharomyces cerevisiae; details: diploid yeast, anti-HA beads, native cell extracts, immunoblotting; relative to wild-type Pol1
# primase [3] = experiment: Immunoprecipitation and immunoblotting, primase; type: cell-based, Saccharomyces cerevisiae; details: diploid yeast, anti-HA beads, immunoblotting
# [4] = test system: S phase checkpoint pathway (Mec1); experiment: Dependence of viability on S phase checkpoint; type: cell-based, Saccharomyces cerevisiae
# B subunit = details: last 67 amino acids of recombinant human pol α removed; cited from earlier work
# yeast cells = experiment: Tetrad analysis, colony formation and growth of yeast cells; type: cell-based, Saccharomyces cerevisiae; details: tetrad analysis of meiotic progeny of heterozygous diploid, rich medium YPD
# Outline: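 Heterozygous diploids, each carrying one wild-type POL1 copy and one mutant pol1 allele (C-terminal truncation or point mutant), were sporulated. Meiotic progeny were scored by tetrad analysis for germination and colony growth. Medium was rich YPD: 1% yeast extract, 2% peptone, 40 μg/ml adenine, 2% glucose as sole carbon source.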
molecule,measurement,setting,value
"Pol1-F1463A (protein, left off: 9MYC, end not stated, kept) MSSKSEKLEKLRKLQAARNGTSIDDYEGDESDGDRIYDEIDEKEYRARKRQELLHDDFVVDDDGVGYVDRGVEEDWREVDNSSSDEDTGNLASKDSKRKKNIKREKDHQITDMLRTQHSKSTLLAHAKKSQKKSIPIDNFDDILGEFESGEVEKPNILLPSKLRENLNSSPTSEFKSSIKRVNGNDESSHDAGISKKVKIDPDSSTDKYLEIESSPLKLQSRKLRYANDVQDLLDDVENSPVVATKRQNVLQDTLLANPPSAQSLADEEDDEDSDEDIILKRRTMRSVTTTRRVNIDSRSNPSTSPFVTAPGTPIGIKGLTPSKSLQSNTDVATLAVNVKKEDVVDPETDTFQMFWLDYCEVNNTLILFGKVKLKDDNCVSAMVQINGLCRELFFLPREGKTPTDIHEEIIPLLMDKYGLDNIRAKPQKMKYSFELPDIPSESDYLKVLLPYQTPKSSRDTIPSDLSSDTFYHVFGGNSNIFESFVIQNRIMGPCWLDIKGADFNSIRNASHCAVEVSVDKPQNITPTTTKTMPNLRCLSLSIQTLMNPKENKQEIVSITLSAYRNISLDSPIPENIKPDDLCTLVRPPQSTSFPLGLAALAKQKLPGRVRLFNNEKAMLSCFCAMLKVEDPDVIIGHRLQNVYLDVLAHRMHDLNIPTFSSIGRRLRRTWPEKFGRGNSNMNHFFISDICSGRLICDIANEMGQSLTPKCQSWDLSEMYQVTCEKEHKPLDIDYQNPQYQNDVNSMTMALQENITNCMISAEVSYRIQLLTLTKQLTNLAGNAWAQTLGGTRAGRNEYILLHEFSRNGFIVPDKEGNRSRAQKQRQNEENADAPVNSKKAKYQGGLVFEPEKGLHKNYVLVMDFNSLYPSIIQEFNICFTTVDRNKEDIDELPSVPPSEVDQGVLPRLLANLVDRRREVKKVMKTETDPHKRVQCDIRQQALKLTANSMYGCLGYVNSRFYAKPLAMLVTNKGREILMNTRQLAESMNLLVVYGDTDSVMIDTGCDNYADAIKIGLGFKRLVNERYRLLEIDIDNVFKKLLLHAKKKYAALTVNLDKNGNGTTVLEVKGLDMKRREFCPLSRDVSIHVLNTILSDKDPEEALQEVYDYLEDIRIKVETNNIRIDKYKINMKLSKDPKAYPGGKNMPAVQVALRMRKAGRVVKAGSVITFVITKQDEIDNAADTPALSVAERAHALNEVMIKSNNLIPDPQYYLEKQIFAPVERLLERIDSFNVVRLSEALGLDSKKYFRREGGNNNGEDINNLQPLETTITDVERFKDTVTLELSCPSCDKRFPFGGIVSSNYYRVSYNGLQCKHCEQLFTPLQLTSQIEHSIRAHISLYYAGWLQCDDSTCGIVTRQVSVFGKRCLNDGCTGVMRYKYSDKQLYNQLLYFDSLFDCEKNKKQELKPIYLPDDLDYPKEQLTESSIKALTEQNRELMETGRSVVQKYLNDCGRRYVDMTSIADFMLN",association with B subunit Pol12,B subunit Pol12,as efficiently as wild-type Pol1
same,co-purification with primase,primase [1],neither of the mutated alleles of Pol1 co-purified with primase
same,association with Pol12,Pol12,all associated equally well with Pol12
same,co-purification with other replisome components,[2],slightly weaker than for wild-type Pol1
same,"interaction with primase, native cell extracts",primase [3]; native extracts,neither of the mutated forms interacted with primase
same,"interaction with primase, formaldehyde-treated cells","primase [3]; cells treated with 1% formaldehyde, 25 min, 24 °C",neither of the mutated forms interacted with primase
same,dependence for survival on checkpoint kinases,"[4]; Mec1 and Rad53, data not shown",dependence for survival on the checkpoint kinases Mec1 and Rad53
same,survival in combination with mec1Δ,[4]; pol1-F1463A combined with mec1Δ (SML1 deleted),die after a couple of rounds of cell division
same,dependence of viability on checkpoint kinase,[4]; sml1Δ mec1Δ background,completely dependent upon the Mec1 checkpoint kinase
"truncated protein: recombinant form of human pol α with the last 67 amino acids removed (protein, UniProt P09884 1-1395, looked up, fragment) MAPVHGDDSLSDSGSFVSSRARREKKSKKGRQEALERLKKAKAGEKYKYEVEDFTGVYEEVDEEQYSKLVQARQDDDWIVDDDGIGYVEDGREIFDDDLEDDALDADEKGKDGKARNKDKRNVKKLAVTKPNNIKSMFIACAGKKTADKAVDLSKDGLLGDILQDLNTETPQITPPPVMILKKKRSIGASPNPFSVHTATAVPSGKIASPVSRKEPPLTPVPLKRAEFAGDDVQVESTEEEQESGAMEFEDGDFDEPMEVEEVDLEPMAAKAWDKESEPAEEVKQEADSGKGTVSYLGSFLPDVSCWDIDQEGDSSFSVQEVQVDSSHLPLVKGADEEQVFHFYWLDAYEDQYNQPGVVFLFGKVWIESAETHVSCCVMVKNIERTLYFLPREMKIDLNTGKETGTPISMKDVYEEFDEKIATKYKIMKFKSKPVEKNYAFEIPDVPEKSEYLEVKYSAEMPQLPQDLKGETFSHVFGTNTSSLELFLMNRKIKGPCWLEVKSPQLLNQPVSWCKVEAMALKPDLVNVIKDVSPPPLVVMAFSMKTMQNAKNHQNEIIAMAALVHHSFALDKAAPKPPFQSHFCVVSKPKDCIFPYAFKEVIEKKNVKVEVAATERTLLGFFLAKVHKIDPDIIVGHNIYGFELEVLLQRINVCKAPHWSKIGRLKRSNMPKLGGRSGFGERNATCGRMICDVEISAKELIRCKSYHLSELVQQILKTERVVIPMENIQNMYSESSQLLYLLEHTWKDAKFILQIMCELNVLPLALQITNIAGNIMSRTLMGGRSERNEFLLLHAFYENNYIVPDKQIFRKPQQKLGDEDEEIDGDTNKYKKGRKKAAYAGGLVLDPKVGFYDKFILLLDFNSLYPSIIQEFNICFTTVQRVASEAQKVTEDGEQEQIPELPDPSLEMGILPREIRKLVERRKQVKQLMKQQDLNPDLILQYDIRQKALKLTANSMYGCLGFSYSRFYAKPLAALVTYKGREILMHTKEMVQKMNLEVIYGDTDSIMINTNSTNLEEVFKLGNKVKSEVNKLYKLLEIDIDGVFKSLLLLKKKKYAALVVEPTSDGNYVTKQELKGLDIVRRDWCDLAKDTGNFVIGQILSDQSRDTIVENIQKRLIEIGENVLNGSVPVSQFEINKALTKDPQDYPDKKSLPHVHVALWINSQGGRKVKAGDTVSYVICQDGSNLTASQRAYAPEQLQKQDNLTIDTQYYLAQQIHPVVARICEPIDGIDAVLIATWLGLDPTQFRVHHYHKDEENDALLGGPAQLTDEEKYRDCERFKCPCPTCGTENIYDNVFDGSGTDMEPSLYRCSNIDCKASPLTFTVQLSNKLIMDIRRFIKKYYDGWLICEEPTCRNRTRHLPLQFSRTGPLCPACMKATLQPEYSDKSLYTQLCFY",interaction with the B subunit,B subunit,abolished interaction with the B subunit
"Pol1 1–1452: Pol1 allele with the sequence encoding the last 16 amino acids removed (protein, left off: 9MYC, end not stated, kept) MSSKSEKLEKLRKLQAARNGTSIDDYEGDESDGDRIYDEIDEKEYRARKRQELLHDDFVVDDDGVGYVDRGVEEDWREVDNSSSDEDTGNLASKDSKRKKNIKREKDHQITDMLRTQHSKSTLLAHAKKSQKKSIPIDNFDDILGEFESGEVEKPNILLPSKLRENLNSSPTSEFKSSIKRVNGNDESSHDAGISKKVKIDPDSSTDKYLEIESSPLKLQSRKLRYANDVQDLLDDVENSPVVATKRQNVLQDTLLANPPSAQSLADEEDDEDSDEDIILKRRTMRSVTTTRRVNIDSRSNPSTSPFVTAPGTPIGIKGLTPSKSLQSNTDVATLAVNVKKEDVVDPETDTFQMFWLDYCEVNNTLILFGKVKLKDDNCVSAMVQINGLCRELFFLPREGKTPTDIHEEIIPLLMDKYGLDNIRAKPQKMKYSFELPDIPSESDYLKVLLPYQTPKSSRDTIPSDLSSDTFYHVFGGNSNIFESFVIQNRIMGPCWLDIKGADFNSIRNASHCAVEVSVDKPQNITPTTTKTMPNLRCLSLSIQTLMNPKENKQEIVSITLSAYRNISLDSPIPENIKPDDLCTLVRPPQSTSFPLGLAALAKQKLPGRVRLFNNEKAMLSCFCAMLKVEDPDVIIGHRLQNVYLDVLAHRMHDLNIPTFSSIGRRLRRTWPEKFGRGNSNMNHFFISDICSGRLICDIANEMGQSLTPKCQSWDLSEMYQVTCEKEHKPLDIDYQNPQYQNDVNSMTMALQENITNCMISAEVSYRIQLLTLTKQLTNLAGNAWAQTLGGTRAGRNEYILLHEFSRNGFIVPDKEGNRSRAQKQRQNEENADAPVNSKKAKYQGGLVFEPEKGLHKNYVLVMDFNSLYPSIIQEFNICFTTVDRNKEDIDELPSVPPSEVDQGVLPRLLANLVDRRREVKKVMKTETDPHKRVQCDIRQQALKLTANSMYGCLGYVNSRFYAKPLAMLVTNKGREILMNTRQLAESMNLLVVYGDTDSVMIDTGCDNYADAIKIGLGFKRLVNERYRLLEIDIDNVFKKLLLHAKKKYAALTVNLDKNGNGTTVLEVKGLDMKRREFCPLSRDVSIHVLNTILSDKDPEEALQEVYDYLEDIRIKVETNNIRIDKYKINMKLSKDPKAYPGGKNMPAVQVALRMRKAGRVVKAGSVITFVITKQDEIDNAADTPALSVAERAHALNEVMIKSNNLIPDPQYYLEKQIFAPVERLLERIDSFNVVRLSEALGLDSKKYFRREGGNNNGEDINNLQPLETTITDVERFKDTVTLELSCPSCDKRFPFGGIVSSNYYRVSYNGLQCKHCEQLFTPLQLTSQIEHSIRAHISLYYAGWLQCDDSTCGIVTRQVSVFGKRCLNDGCTGVMRYKYSDKQLYNQLLYFDSLFDCEKNKKQELKPIYLPDDLDYPKEQLTESSIKALTEQNRELMETGRSVVQKYLNDC",association with B subunit Pol12,B subunit Pol12,as efficiently as wild-type Pol1
same,association with Pol12,Pol12,all associated equally well with Pol12
same,colony formation / viability and growth,yeast cells,not able to form colonies
